The nature of assay [1]: Selectivity ratio of IC50 for rat liver DHFR to IC50 for Toxoplasma gondii DHFR. In short, it runs like this:
(§1)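 The ratio is rat liver DHFR IC50 divided by pathogen DHFR IC50. Both IC50s come from triplicate continuous spectrophotometric assays following NADPH oxidation at 37 °C, with substrate and cofactor saturating.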

A short description of assay [2]: Selectivity ratio of IC50 for rat liver DHFR to IC50 for Pneumocystis carinii DHFR. A digest of the protocol:
as §1

Assay [3] deals with T1, Bifunctional dihydrofolate reductase-thymidylate synthase (Toxoplasma gondii) (UniProt Q07422).
T1 sequence (whole entry): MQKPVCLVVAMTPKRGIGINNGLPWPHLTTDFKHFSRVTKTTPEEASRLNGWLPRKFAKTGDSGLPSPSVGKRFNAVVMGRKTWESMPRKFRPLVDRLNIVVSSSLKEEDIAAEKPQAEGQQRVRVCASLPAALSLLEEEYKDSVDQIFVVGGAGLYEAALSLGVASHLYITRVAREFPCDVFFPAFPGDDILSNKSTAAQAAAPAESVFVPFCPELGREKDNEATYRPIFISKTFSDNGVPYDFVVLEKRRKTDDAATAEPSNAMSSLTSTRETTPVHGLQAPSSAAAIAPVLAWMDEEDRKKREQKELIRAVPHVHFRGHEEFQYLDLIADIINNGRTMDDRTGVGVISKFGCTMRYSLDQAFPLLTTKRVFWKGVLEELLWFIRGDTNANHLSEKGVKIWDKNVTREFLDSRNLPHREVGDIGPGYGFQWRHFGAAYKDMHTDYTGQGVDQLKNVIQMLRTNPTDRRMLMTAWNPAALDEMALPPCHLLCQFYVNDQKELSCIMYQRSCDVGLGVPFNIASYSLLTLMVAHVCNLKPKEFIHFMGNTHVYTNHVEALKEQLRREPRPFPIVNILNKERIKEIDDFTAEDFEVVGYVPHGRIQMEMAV
The assay can be described thus: Inhibition of Toxoplasma gondii DHFR by continuous spectrophotometric assay. In short, it runs like this: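 Toxoplasma gondii DHFR was assayed continuously by spectrophotometry, following NADPH oxidation at 340 at 37 °C with saturating substrate and cofactor, in triplicate. […]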

For assay [4], the target named is T2, Dihydrofolate reductase (Rattus norvegicus) (UniProt Q920D2).
T2 sequence (whole entry): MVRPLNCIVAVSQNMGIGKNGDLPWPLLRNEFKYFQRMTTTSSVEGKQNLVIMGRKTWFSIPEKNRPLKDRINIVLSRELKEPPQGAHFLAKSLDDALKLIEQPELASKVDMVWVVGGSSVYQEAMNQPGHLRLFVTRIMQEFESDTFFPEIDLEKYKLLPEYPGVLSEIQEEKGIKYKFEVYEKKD
The assay can be described thus: Inhibition of rat liver DHFR at IC50 by continuous spectrophotometric assay. In short, it runs like this: (§2)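 Continuous spectrophotometric assay of pathogen (pc, tg, ma) or rat liver DHFR. NADPH oxidation was followed at 340, at 37 °C, with substrate and cofactor both saturating. […]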

Assay [5] can be described thus: Selectivity ratio of IC50 for rat liver DHFR to IC50 for Mycobacterium avium DHFR. In short, it runs like this:
as §1

The target in assay [6] is T3, Dihydrofolate reductase (Mycobacterium avium) (UniProt O30463).
T3 sequence (whole entry): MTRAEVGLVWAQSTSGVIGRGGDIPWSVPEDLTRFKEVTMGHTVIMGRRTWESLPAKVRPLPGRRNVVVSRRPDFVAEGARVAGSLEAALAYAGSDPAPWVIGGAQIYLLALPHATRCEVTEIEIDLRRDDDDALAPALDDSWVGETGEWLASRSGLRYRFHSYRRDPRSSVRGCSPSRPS
The assay can be described thus: Inhibition of Mycobacterium avium DHFR at IC50 by continuous spectrophotometric assay. In short, it runs like this:
as §2

In assay [7] the target is T4, Dihydrofolate reductase (Pneumocystis carinii) (UniProt P16184).
T4 sequence (whole entry): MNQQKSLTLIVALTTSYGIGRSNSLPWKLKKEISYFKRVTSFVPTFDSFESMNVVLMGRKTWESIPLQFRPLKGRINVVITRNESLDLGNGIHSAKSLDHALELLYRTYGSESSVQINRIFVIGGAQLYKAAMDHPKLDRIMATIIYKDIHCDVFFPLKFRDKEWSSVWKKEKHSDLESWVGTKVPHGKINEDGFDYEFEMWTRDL
The assay can be described thus: Inhibition of Pneumocystis carinii DHFR at IC50 by continuous spectrophotometric assay. In short, it runs like this:
as §2

Assay [8] concerns the target T1, Bifunctional dihydrofolate reductase-thymidylate synthase (Toxoplasma gondii). As to the kind of experiment: Inhibition of Toxoplasma gondii DHFR at IC50 by continuous spectrophotometric assay. More on the design: concentration or dose not given beside the values. In short, it runs like this:
as §2

In the case of `Nc1ncc(CN2c3ccccc3C=Cc3ccccc32)c(N)n1`, the Ratio IC50 in assay [1] was more than 16; in assay [5], more than 20. The IC50 selectivity ratio (rat liver / P. carinii DHFR) in assay [2] is more than 5. In assay [3], this compound returned an Activity of 8.07 µM. The inhibition – broadly, the drop in the measured response relative to a control, in per cent – in assay [4] came to 15%.
Take `Nc1nc(N)nc(CN2c3ccccc3Sc3ccc(Cl)cc32)n1`: the values for the inhibition in assay [6] and in assay [4] were 5% and 8%, respectively. The same compound gave an Activity in assay [3] of 397 µM.
Regarding `COc1cc(COc2cc(N)nc(N)n2)cc(OC)c1OC`, the inhibition in assay [7] came out at 0%; in assay [8] it was 10%; in assay [6], 12%; in assay [4] it was 12%. The compound also came in with an Activity in assay [3] of 145 µM.
As to `Nc1nc(N)nc(CN2c3ccccc3CCc3ccccc32)n1`, the inhibition in assay [8] worked out at 10%; in assay [6] it was 9%; in assay [4], 0%. This compound had an Activity in assay [3] of 140 µM.
For `COc1ccc(C(=O)/C=C/c2cnc(N)nc2N)cc1`, the results for the inhibition in assay [7], in assay [8] and in assay [6] were 4%, 15% and 14%, respectively. In addition, the Activity in assay [3] amounted to 151 µM.
For `CN(Cc1cnc(N)nc1N)c1cccc2ccccc12`, the Ratio IC50 in assay [1] was 52.7; in assay [5] it was 209. Further, the IC50 selectivity ratio (rat liver / P. carinii DHFR) in assay [2] came to 4.79. Also, in assay [3], the Activity stood at 3.49 µM.
For the compound `Nc1ncc(COS(=O)(=O)c2ccc3ccccc3c2)c(N)n1`, the IC50 selectivity ratio (rat liver / P. carinii DHFR) in assay [2] was more than 15.7. Further, the inhibition in assay [8] was 13%; in assay [6] it was 15%; in assay [4] it was 0%. Also, the Activity in assay [3] was determined as 124 µM.
In the case of `Nc1ncc(CNc2cccc3ccccc23)c(N)n1`, in assay [1], the Ratio IC50 stood at 5.78. In addition, in assay [2], the IC50 selectivity ratio (rat liver / P. carinii DHFR) was found to be 0.85. The compound further displayed an inhibition in assay [6] of 9%. Moreover, in assay [3], the Activity was 22.1 µM.
Take `Nc1ncc(CSc2nc3ccccc3o2)c(N)n1`: the Ratio IC50 in assay [1] was 3.25; in assay [5] it was 22.5. Moreover, the IC50 selectivity ratio (rat liver / P. carinii DHFR) in assay [2] is 14.5. In assay [3], this compound showed an Activity of 160 µM.
Taken in the same sequence, the figures for `Nc1ncc(CN2c3ccccc3CCc3ccccc32)c(N)n1` were 11.5, 14.4, 1.89 and 0.14 µM.
Take `Nc1cc(OCCN2c3ccccc3C=Cc3ccccc32)nc(N)n1`: the values for the Ratio IC50 in assay [1] and in assay [5] were more than 35.8 and more than 51.4, respectively. The Activity in assay [3] turned out to be 3.35 µM. Further, the inhibition in assay [4] was found to be 39%.
With `Nc1nc(N)c2cc(COC(=O)c3c4ccccc4cc4ccccc34)ccc2n1`, the Ratio IC50 is 0.31 in assay [1] and 0.21 in assay [5]. Besides, in assay [2], the IC50 selectivity ratio (rat liver / P. carinii DHFR) was 0.43. Further, the Activity in assay [3] was found to be 0.67 µM.
Consider `Cc1ccc(COc2ccc(C(=O)/C=C/c3cnc(N)nc3N)cc2)cc1`, for which the inhibition in assay [7] was 2%; in assay [8] it was 10%; in assay [6], 4%; in assay [4], 0%. This compound also came in with an Activity in assay [3] of 117 µM.
Consider `Nc1nc(N)nc(CN2c3ccccc3Sc3ccccc32)n1`, for which the figures for the inhibition in assay [8], in assay [6] and in assay [4] were 15%, 4% and 16%, respectively. Besides, in assay [3], the Activity turned out to be 143 µM.
Turning to `Nc1nc(N)c2nc(CN3c4ccccc4C=Cc4ccccc43)cnc2n1`, the Ratio IC50 in assay [1] was found to be 102; in assay [5], 367. Moreover, the Activity in assay [3] came out at 0.043 µM.
As for `COc1ccc(NCc2cnc(N)nc2N)cc1`, the inhibition stood at 7% in assay [8], 0% in assay [6] and 0% in assay [4]. Besides, the Activity in assay [3] was found to be 44 µM.

These data come from ChEMBL document CHEMBL1157930, “Design, synthesis, biological evaluation and computational investigation of novel inhibitors of dihydrofolate reductase of opportunistic pathogens” (Bioorg Med Chem, 2010).
